Assay outcomes deposited in PubChem BioAssay by The Scripps Research Institute Molecular Screening Center.
DNA FID counter-1 = counter-screen for HCV NS3 helicase inhibitors: DNA intercalator displacement | AID 1845 | DNA fluorescent intercalator displacement, fluorescence | inhibition, % at 7.9 µM | 290,000 compounds, 0.17% hits;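 note: higher means more ethidium bromide displaced from hairpin DNA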
VIM-2 inhibitor = inhibitors of Pseudomonas aeruginosa VIM-2 metallo-beta-lactamase. purified VIM-2, nitrocefin hydrolysis, epi-absorbance fluorescence. inhibition, % at 5.6 µM. 290,000 compounds, 0.89% hits;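 active = inhibition above the mean of all tested compounds plus 3 SD, cutoff set per screening run, cut at about 7.5% in these data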;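 note: red hydrolysis product quenches plate fluorescence so inhibitors raise well fluorescence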
IMP-1 inh = blocks Pseudomonas aeruginosa IMP-1 metallo-beta-lactamase | purified IMP-1, nitrocefin hydrolysis, epi-absorbance fluorescence | inhibition, % at 5.6 µM | 290,000 compounds, 0.45% hits | AID 1556;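 active = inhibition above the mean plus 3 SD of all compounds in the same screening run, cut at about 4.5% in these data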
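System: purified IMP-1 / Input: IMP-1 dispensed at 0.2 nM / Medium: 50 mM HEPES pH 7.1, 50 µM ZnSO4, 0.05% Brij 35 / Timing: 15 min enzyme–compound preincubation, then 25 min nitrocefin reaction, 25 °C / Technique: plate fluorescence quenching by hydrolysis product, ex 480/em 530 nm / Repeats: singlicate testing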
HCV NS3 hel inh = blocks Hepatitis C virus NS3 helicase unwinding | inhibition, % at 10.9 µM | NS3 helicase DNA unwinding, Cy5 molecular beacon fluorescence | 290,000 compounds, 0.56% hits;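 active = inhibition above the mean of all tested compounds plus 3 SD, set per campaign, cut at about 35% in these data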
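System: NS3 helicase fragment of HCV / Schedule: 1 h at 25 °C / Control set: DMSO alone as 0% and 110 µM thioflavine S as 100% / Reagent: Cy5/quencher beacon DNA duplex and ATP to start / Technique: Cy5 fluorescence / Replication: singlicate / Evaluation: % inhibition of end-to-start signal ratio versus controls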
NS3 hel confirm = HCV NS3 helicase inhibition, confirmation assay | shares compounds with HCV NS3 hel inh | NS3 helicase DNA unwinding, Cy5 molecular beacon fluorescence | inhibition, % at 10.9 µM | 1,600 compounds, 31% hits | AID 1943;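 active = inhibition above the mean of all tested compounds plus 3 SD, cutoff set per campaign, cut at about 36% in these data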
DNA FID counter-2 = displaces DNA intercalator in HCV helicase counter-screen. shares compounds with HCV NS3 hel inh. DNA fluorescent intercalator displacement, fluorescence. inhibition, % at 7.9 µM. 1,600 compounds, 4% hits;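 note: higher means more displacement of ethidium bromide from the DNA hairpin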
FID counter DR = counter-screen for HCV NS3 helicase inhibitors: DNA intercalator displacement dose response; fluorescent intercalator displacement from DNA, fluorescence; 120 tested, under 10 active; shares compounds with HCV NS3 hel inh; IC50, µM; call rule not given here
Large screens that a line does not name were inactive (follow-up assays come after a bar, where shown). Hits are enriched below; roughly 1.9% of the tested compounds scored in any of these assays. Cut-off read from the data, not from the text of the source, unless noted: active = inhibition above about 37%; inactive = the rest.

O=c1c2ccccc2oc2cc(OCc3cccc(F)c3)cc(O)c12	HCV NS3 hel inh 37 | NS3 hel confirm inactive | DNA FID counter-2 inactive
Cc1ccccc1NC(=O)CSc1ccncc1	none
CCc1nnc(NS(=O)(=O)c2ccc(NC(=S)NC(=O)c3ccc(OC)cc3)cc2)s1	HCV NS3 hel inh 37.3 | NS3 hel confirm 52.2 | DNA FID counter-2 inactive
COc1ccc(-n2c(O)c(/C=N/NS(=O)(=O)c3cccc([N+](=O)[O-])c3)c3ccccc3c2=O)cc1OC	none
COc1ccc(NC(=O)c2cc(-c3ccco3)nc3ccccc23)cc1S(=O)(=O)N1CCOCC1	HCV NS3 hel inh 54.0 | NS3 hel confirm 73.3 | DNA FID counter-2 inactive
Cc1ccc(/C=C2\SC(=S)N(NS(=O)(=O)c3ccc(C)cc3)C2=O)cc1	none
CCOC(=O)c1c(NC(=O)c2ccc(S(=O)(=O)N3CCOCC3)cc2)sc2c1CCN(C(C)C)C2	none
COc1cccc(C2CC(=O)N3CN(c4ccccc4F)CSC3=C2C#N)c1 (configuration not stated)	none
C/C(=N\NC(=O)CC1(C)OCCO1)c1cccs1	HCV NS3 hel inh 45.8 | NS3 hel confirm inactive | DNA FID counter-2 inactive
CCOc1ccccc1N1C(=O)CC(Nc2ccc(N3CCOCC3)cc2)C1=O (configuration not stated)	HCV NS3 hel inh 42.4 | NS3 hel confirm inactive | DNA FID counter-2 inactive
CCCc1nc(SCC(=O)O)c2sc(=S)n(-c3ccccc3)c2n1	HCV NS3 hel inh 37 | NS3 hel confirm inactive | DNA FID counter-2 inactive
COc1ccc(Br)cc1C1CC(=O)N2CN(Cc3ccccc3)CSC2=C1C#N (configuration not stated)	HCV NS3 hel inh 51 | NS3 hel confirm 40 | DNA FID counter-2 inactive
COc1cccc(NC(=S)Nc2cccc3ccccc23)c1	HCV NS3 hel inh 48.9 | NS3 hel confirm inactive | DNA FID counter-2 inactive
O=C(O)/C=C/C(=O)Nc1ccc(O)cc1	none
CC(C)CCNC(=O)COc1ccc2c3c(c(=O)oc2c1)CCC3	none
Cc1ccc([N+](=O)[O-])cc1NC(=O)c1cccnc1	none
N#Cc1c(C(F)(F)F)cc(-c2ccco2)nc1SCc1ccncc1	HCV NS3 hel inh 44 | NS3 hel confirm inactive | DNA FID counter-2 inactive
CC(C)c1ccc(C2CC(=O)N3CN(C)CSC3=C2C#N)cc1 (configuration not stated)	HCV NS3 hel inh 45 | NS3 hel confirm inactive | DNA FID counter-2 inactive
CN(Cc1nc(-c2ccccc2)no1)C(=O)c1ccco1	none
Cc1nc2sc3c(c2c(=O)[nH]1)CCC3	none
CCCCNCC1C(Oc2ccc(Cl)cc2)C(=O)N1c1ccccc1C (configuration not stated)	none
CC(C)(C)n1nc2c(c1NC(=O)Cc1ccccc1)CS(=O)(=O)C2	none
CN(CCC#N)C(=O)COC(=O)c1c2c(nc3ccccc13)/C(=C/c1ccco1)CC2	HCV NS3 hel inh 77.3 | NS3 hel confirm inactive | DNA FID counter-2 inactive
COc1ccccc1NS(=O)(=O)c1ccc(Cl)c(NC(=S)NC(=O)C2CCCC2)c1	none
CC1CCN(CCCNC(=O)CN2C(=O)CSc3ccc(S(=O)(=O)N4CCOCC4)cc32)CC1	none
O=C(Nc1ccc(Cl)c(-c2nc3ccccc3[nH]2)c1)c1ccc2c(c1)OCO2	none
COc1ccc(OCc2cc(C(=O)NCC(C)Oc3cccnc3)no2)c(Cl)c1 (configuration not stated)	none
NC(=O)c1sc2nc(-c3ccccc3)ccc2c1N	none
O=C(O)/C=C/C(=O)NC1CCCCCCCCCCC1	none
Cc1cc(C(=O)CSc2nn3c(=O)c(C(C)(C)C)nnc3s2)c(C)n1-c1ccc(F)cc1	HCV NS3 hel inh 39.5 | NS3 hel confirm inactive | DNA FID counter-2 inactive
CCOC(=O)c1sc2nc3c(SCC(=O)O)cc(C(=O)c4cc(F)ccc4O)cn3c(=O)c2c1C	HCV NS3 hel inh 36.2 | NS3 hel confirm 51.6 | DNA FID counter-2 64.9
N#CC1=C(SCC(=O)c2ccccc2)NC2=C(C(=O)CCC2)C1c1ccco1 (configuration not stated)	HCV NS3 hel inh 38.1 | NS3 hel confirm inactive | DNA FID counter-2 inactive
Nc1c(C(=O)Nc2ccc(F)cc2)sc2nc(-c3ccco3)ccc12	HCV NS3 hel inh 40.8 | NS3 hel confirm inactive | DNA FID counter-2 inactive
CCNc1ccccc1CP(=O)(c1ccccc1)c1ccccc1O (configuration not stated)	HCV NS3 hel inh 63.5 | NS3 hel confirm inactive | DNA FID counter-2 inactive
COc1ccc(-n2c(C)cc(/C=C3\C(=O)NN(c4ccccc4)C3=O)c2C)cc1	none
CS(=O)(=O)N1CCN(c2ccc(NC(=O)c3ccc(-c4ccc(Cl)cc4)o3)cc2)CC1	none
O=C1NN(c2ccccc2)C(=O)/C1=C\c1ccccc1	HCV NS3 hel inh 49.5 | NS3 hel confirm inactive | DNA FID counter-2 inactive
CSCCC(NC(=O)c1cccc(C)c1)C(=O)Nc1sccc1C(N)=O (configuration not stated)	HCV NS3 hel inh 41.0 | NS3 hel confirm inactive | DNA FID counter-2 inactive
CC1(C)Cc2nc3sc(C(=O)O)c(N)c3cc2CS1	HCV NS3 hel inh 47.5 | NS3 hel confirm inactive | DNA FID counter-2 inactive
CC(C)(C)C(C(Oc1ccc(Cl)cc1)n1cncn1)n1nnnc1C(c1cccc(Cl)c1)N1CCCCC1 (configuration not stated)	HCV NS3 hel inh 39.3 | NS3 hel confirm inactive | DNA FID counter-2 inactive
COc1ccc(OC)c(C2CC(=O)N3CN(c4ccccc4F)CSC3=C2C#N)c1 (configuration not stated)	HCV NS3 hel inh 40 | NS3 hel confirm 66 | DNA FID counter-2 inactive | FID counter DR inactive
COc1ccccc1-c1nnc(NC(=O)c2ccc(S(=O)(=O)N3CCCC3)cc2)o1	HCV NS3 hel inh 53.3 | NS3 hel confirm inactive | DNA FID counter-2 inactive
CC(C)c1ccc(N(C(=O)c2csnn2)C(C(=O)NC2CCCC2)c2cccnc2)cc1 (configuration not stated)	none
CC1(C)Cc2nc3sc(C(=O)NCCCO)c(N)c3cc2CS1	none
CC1=NN(c2cccc(C(=O)O)c2)C(=O)/C1=C\C=C\c1ccco1	HCV NS3 hel inh 42.2 | NS3 hel confirm 76.2 | DNA FID counter-2 inactive
O=C(COc1ccc2c3c(c(=O)oc2c1)CCC3)NC(Cc1ccc(Cl)cc1)C(=O)O (configuration not stated)	none
CCc1sc(C(C2C(=O)CC(C)(C)CC2=O)C2C(=O)CC(C)(C)CC2=O)cc1[N+](=O)[O-]	HCV NS3 hel inh 59.2 | NS3 hel confirm 67.9 | DNA FID counter-2 inactive
CCN(CC)S(=O)(=O)c1ccc(N2CCOCC2)c(NC(=O)c2ccc(NC(C)=O)cc2)c1	none
